Results: ChEMBL document CHEMBL3871293, “Discovery of novel DNA methyltransferase 3A inhibitors via structure-based virtual screening and biological assays” (Bioorg Med Chem Lett, 2017)
The source made the active and inactive calls. No cut-off for these calls is given here.

Experiments:
[1] = molecular target: T1, DNA (cytosine-5)-methyltransferase 3A (Homo sapiens, UniProt Q9Y6K1); test: (§1) Inhibition of N-terminal His6-tagged DNMT3A (623 to 908 residues) (unknown origin) expressed in Escherichia coli BL21 (DE3) coexpressing DNMT3L (160 to 386 C-terminal residues) (unknown origin) assessed as reduction in oligonucleosome methylation at 100 uM preincubated for 15 mins followed by addition of [3H]-SAM measured after 4 hrs by liquid scintillation counting method
Outline: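 DNMT3A/3L complex activity measured by radioactive methylation assay. Single-point screen at 100µM per compound, with sinefungin (a SAM competitor) run as the reference inhibitor.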

[2] = molecular target: T1, DNA (cytosine-5)-methyltransferase 3A; test: as §1, with “methylation” for “methylation at 100 uM”
Outline: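 IC50 determined from a dose-response in the same radioactive methylation assay on DNMT3A/3L. Sinefungin served as the SAM-competitive reference inhibitor.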

[3] = test system: THP-1; test: Growth inhibition of human THP1 cells at 12.5 to 200 uM measured after 48 hrs by AlamarBlue assay; format: functional, cell-based
Outline: (§2)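 AML cells were exposed to 12.5, 25, 50, 100 and 200µM for 48 hours before viability read-out: Kasumi-1, MV4-11 and THP-1.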

[4] = test system: KG-1; test: Growth inhibition of human KG1 cells at 12.5 to 200 uM measured after 72 hrs by AlamarBlue assay; format: functional, cell-based
Outline: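 KG-1 AML cells were treated at 12.5, 25, 50, 100 and 200µM, with viability read after 72 hours of exposure.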

[5] = test system: HeLa; test: Growth inhibition of human HeLa cells at 12.5 to 200 uM measured after 4 days by AlamarBlue assay; format: functional, cell-based
[6] = test system: MV4-11; test: Growth inhibition of human MV4-11 cells at 12.5 to 200 uM measured after 48 hrs by AlamarBlue assay; format: functional, cell-based; outline: as §2
[7] = test system: Kasumi 1; test: Growth inhibition of human Kasumi-1 cells at 12.5 to 200 uM measured after 48 hrs by AlamarBlue assay; format: functional, cell-based; outline: as §2

T1 sequence (Q9Y6K1 whole entry, looked up, the tested form may be a part): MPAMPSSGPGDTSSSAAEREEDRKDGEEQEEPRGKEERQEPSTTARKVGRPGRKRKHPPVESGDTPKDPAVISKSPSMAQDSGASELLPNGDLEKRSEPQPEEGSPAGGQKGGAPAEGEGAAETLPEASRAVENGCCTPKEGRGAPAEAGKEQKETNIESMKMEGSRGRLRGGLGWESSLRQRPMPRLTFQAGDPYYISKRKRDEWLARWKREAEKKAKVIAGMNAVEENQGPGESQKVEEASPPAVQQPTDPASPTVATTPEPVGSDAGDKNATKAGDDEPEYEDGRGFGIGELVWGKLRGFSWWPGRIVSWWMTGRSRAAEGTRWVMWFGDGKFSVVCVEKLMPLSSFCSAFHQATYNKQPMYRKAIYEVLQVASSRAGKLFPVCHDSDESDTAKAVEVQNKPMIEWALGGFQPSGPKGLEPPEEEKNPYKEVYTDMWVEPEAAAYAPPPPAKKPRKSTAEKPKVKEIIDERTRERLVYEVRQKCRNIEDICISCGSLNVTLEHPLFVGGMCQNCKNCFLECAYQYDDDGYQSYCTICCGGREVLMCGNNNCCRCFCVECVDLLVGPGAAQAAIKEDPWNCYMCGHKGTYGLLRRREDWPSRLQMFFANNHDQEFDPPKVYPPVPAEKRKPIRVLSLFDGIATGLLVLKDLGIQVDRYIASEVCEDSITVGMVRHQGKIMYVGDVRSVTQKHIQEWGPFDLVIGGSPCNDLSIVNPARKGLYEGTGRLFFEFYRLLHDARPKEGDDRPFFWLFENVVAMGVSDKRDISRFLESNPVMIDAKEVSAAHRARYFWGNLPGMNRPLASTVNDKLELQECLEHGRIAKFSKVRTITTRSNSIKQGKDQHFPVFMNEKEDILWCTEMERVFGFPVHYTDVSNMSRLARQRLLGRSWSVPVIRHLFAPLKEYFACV

Row | Structure (SMILES) | inhibition [1] | also measured
1 | CCOc1ccc(NC(=O)c2ccc3c(c2)C(=O)N(c2ccccc2)C3=O)cc1 | 19% | –
2 | COc1ccccc1NC(=O)c1ccc2c(c1)C(=O)N(Cc1ccco1)C2=O | 3% | –
3 | O=C(Nc1ccccc1Cl)c1ccc2c(c1)C(=O)N(Cc1ccco1)C2=O | 13% | –
4 | Cc1cc(Br)ccc1NC(=O)c1ccc2c(c1)C(=O)N(CC(C)C)C2=O | 8% | –
5 | Cc1ccc(O)c(NC(=O)c2ccc3c(c2)C(=O)N(Cc2cccnc2)C3=O)c1 | 6% | –
6 | COc1ccccc1N1C(=O)c2ccc(C(=O)Nc3ccccc3O)cc2C1=O | 1% | –
7 | O=C(Nc1ccc(Br)cc1C(=O)O)c1ccc2c(c1)C(=O)N(c1cc(Cl)ccc1C(=O)O)C2=O | 67% | IC50 [2]: 41 µM; growth inhibition (GI) [3]: Active; growth inhibition (GI) [4]: Active; growth inhibition (GI) [5]: Active; growth inhibition (GI) [6]: Active; growth inhibition (GI) [7]: Active
8 | COc1ccc(N2C(=O)c3ccc(C(=O)Nc4ccccc4OC)cc3C2=O)cc1 | 4% | –
9 | CC(c1ccccc1)N1C(=O)c2ccc(C(=O)Nc3ccc(Br)cc3C(=O)O)cc2C1=O (configuration not stated) | Active | IC50 [2]: 46.5 µM; growth inhibition (GI) [3]: Active; growth inhibition (GI) [4]: Active; growth inhibition (GI) [5]: Active; growth inhibition (GI) [6]: Active; growth inhibition (GI) [7]: Active

Second part, led by results:

Row | inhibition [1] | Structure (SMILES) | also measured
10 | 56% | CCOc1ccccc1N1C(=O)c2ccc(C(=O)Nc3ccc(Br)cc3C(=O)O)cc2C1=O | –
11 | 92% | O=C(O)c1ccc(NC(=O)c2ccc3c(c2)C(=O)N(Cc2ccco2)C3=O)cc1 | IC50 [2]: 64 µM
12 | -8% | COCCN1C(=O)c2ccc(C(=O)Nc3ccc(Br)cc3C(=O)O)cc2C1=O | –
13 | 11% | CC(C)(C)N1C(=O)c2ccc(C(=O)Nc3ccc(C(=O)O)cc3)cc2C1=O | –
14 | 11% | Cc1cc(O)ccc1NC(=O)c1ccc2c(c1)C(=O)N(Cc1cccnc1)C2=O | –
